Each structure is given as a SMILES string.

What all share (type): cell-based
One experiment deals with HEK-293 cell line. The experiment is described as follows: MTT toxicity assay, normal cell line HEK-293. The settings on record: Homo sapiens, HEK293, 48 h, read-out: IC50 against HEK-293. The procedure, abridged: (§1)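 Test compound dissolved in PBS with 0.5% DMSO and diluted in the same solvent. Cells were grown in DMEM with 10% FBS and 1% penicillin-streptomycin at 37 °C, 5% CO2. They were trypsinised, seeded and held 48 h, then given fresh medium. Exposure was 15.62–500 μM for 48 h. MTT (0.5 mg.mL−1) ran 4 h, formazan was dissolved in DMSO, and A570 read. Six vehicle wells per plate served as control. Viability was computed, in triplicate, as mean ± SD.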

The test system of the next experiment is A-375 cell line. In words: MTT assay, melanoma A-375 cell line. The following applies: Homo sapiens, A-375, 48 h, read-out: IC50 against A-375. The essentials: as §1
For orientation: Tetrazolium assays rely on reduction of a dye to a coloured formazan, in cell work by metabolically active cells.

The next experiment has as its system MCF-7 cell line. The experiment is described as follows: MTT assay, breast cancer MCF-7 cell line. The following applies: Homo sapiens, MCF7, 48 h, read-out: IC50 against MCF-7. The essentials:
as §1

For `Cc1ccc(Cn2cc(CN3CCN(c4nc5c(c(=O)n(C)c(=O)n5C)n4C)CC3)nn2)cc1` [Compound 12f, 1,3,7-Trimethyl-8-(4-((1-(4-methylbenzyl)-1H-1,2,3-triazol-4-yl)methyl)piperazin-1-yl)-3,7-dihydro-1H-purine-2,6-dione], the IC50 in the experiment with HEK-293 cell line, with A-375 cell line and in the experiment on MCF-7 cell line was > 500 µM in each case.
With `Cn1c(=O)c2c(nc(N3CCN(Cc4cn(CCCCCN5C(=O)c6ccccc6C5=O)nn4)CC3)n2C)n(C)c1=O` [Compound 12l, 8-(4-((1-(5-(1,3-Dioxoisoindolin-2-yl)pentyl)-1H-1,2,3-triazol-4-yl)methyl)piperazin-1-yl)-1,3,7-trimethyl-3,7-dihydro-1H-purine-2,6-dione], the IC50 in the experiment on HEK-293 cell line, in the experiment with A-375 cell line and in the experiment on MCF-7 cell line was > 500 µM throughout.
For the molecule `CCCCCCCCn1cc(CN2CCN(c3nc4c(c(=O)n(C)c(=O)n4C)n3C)CC2)nn1` [Compound 12j, 1,3,7-Trimethyl-8-(4-((1-octyl-1H-1,2,3-triazol-4-yl)methyl)piperazin-1-yl)-3,7-dihydro-1H-purine-2,6-dione], the results for the IC50 in the experiment with HEK-293 cell line, with A-375 cell line and in the experiment on MCF-7 cell line were 418 ± 2.4 µM, 323 ± 2.6 µM and 245 ± 2.3 µM, respectively.
On to `Cn1c(=O)c2c(nc(N3CCN(Cc4cn(CCCc5ccccc5)nn4)CC3)n2C)n(C)c1=O` [Compound 12d, 1,3,7-Trimethyl-8-(4-((1-(3-phenylpropyl)-1H-1,2,3-triazol-4-yl)methyl)piperazin-1-yl)-3,7-dihydro-1H-purine-2,6-dione], for which the IC50 with HEK-293 cell line, in the experiment on A-375 cell line and in the experiment on MCF-7 cell line was > 500 µM in each case.
In the case of `Cn1c(=O)c2c(nc(N3CCN(Cc4cn(CCc5ccccc5)nn4)CC3)n2C)n(C)c1=O` [Compound 12e, 1,3,7-Trimethyl-8-(4-((1-phenethyl-1H-1,2,3-triazol-4-yl)methyl)piperazin-1-yl)-3,7-dihydro-1H-purine-2,6-dione], the IC50 in the experiment on HEK-293 cell line, in the experiment on A-375 cell line and with MCF-7 cell line was > 500 µM throughout.
Take `Cn1c(=O)c2c(nc(N3CCN(Cc4cn(CCCN5C(=O)c6ccccc6S5(=O)=O)nn4)CC3)n2C)n(C)c1=O` [Compound 12n, 8-(4-((1-(3-(1,1-Dioxido-3-oxobenzo[d]isothiazol-2(3H)-yl)propyl)-1H-1,2,3-triazol-4-yl)methyl)piperazin-1-yl)-1,3,7-trimethyl-3,7-dihydro-1H-purine-2,6-dione]: the IC50 in the experiment with HEK-293 cell line, in the experiment with A-375 cell line and in the experiment with MCF-7 cell line was > 500 µM throughout.
`CCCCCCCCCCn1cc(CN2CCN(c3nc4c(c(=O)n(C)c(=O)n4C)n3C)CC2)nn1` [Compound 12k, 8-(4-((1-Decyl-1H-1,2,3-triazol-4-yl)methyl)piperazin-1-yl)-1,3,7-trimethyl-3,7-dihydro-1H-purine-2,6-dione]: the figures for the 50% inhibitory concentration (IC50) in the experiment with HEK-293 cell line, with A-375 cell line and with MCF-7 cell line were > 500 µM, 367 ± 3.4 µM and 175 ± 3.2 µM, respectively.
In the case of `CN(Cc1cnc2nc(N)nc(N)c2n1)c1ccc(C(=O)N[C@@H](CCC(=O)O)C(=O)O)cc1` [MTX, methotrexate, reference compound], the IC50 in the experiment on HEK-293 cell line came to 199 ± 2.4 µM; in the experiment with A-375 cell line, 418 ± 2 µM; in the experiment with MCF-7 cell line it was 343 ± 3.6 µM.
For `Cn1c(=O)c2c(nc(N3CCN(Cc4cn(CCCCCN5C(=O)c6ccccc6S5(=O)=O)nn4)CC3)n2C)n(C)c1=O` [Compound 12o, 8-(4-((1-(5-(1,1-Dioxido-3-oxobenzo[d]isothiazol-2(3H)-yl)pentyl)-1H-1,2,3-triazol-4-yl)methyl)piperazin-1-yl)-1,3,7-trimethyl-3,7-dihydro-1H-purine-2,6-dione] the same measures were > 500 µM, > 500 µM and > 500 µM.
The matching figures for `Cn1c(=O)c2c(nc(N3CCN(Cc4cn(CCCCN5C(=O)c6ccccc6S5(=O)=O)nn4)CC3)n2C)n(C)c1=O` [Compound 12m, 8-(4-((1-(4-(1,1-Dioxido-3-oxobenzo[d]isothiazol-2(3H)-yl)butyl)-1H-1,2,3-triazol-4-yl)methyl)piperazin-1-yl)-1,3,7-trimethyl-3,7-dihydro-1H-purine-2,6-dione]: > 500 µM, > 500 µM and > 500 µM.
Regarding `Cn1c(=O)c2c(nc(N3CCN(Cc4cn(C(c5ccccc5)c5ccccc5)nn4)CC3)n2C)n(C)c1=O` [Compound 12c, 8-(4-((1-Benzhydryl-1H-1,2,3-triazol-4-yl)methyl)piperazin-1-yl)-1,3,7-trimethyl-3,7-dihydro-1H-purine-2,6-dione], the IC50 in the experiment on HEK-293 cell line, in the experiment on A-375 cell line and in the experiment with MCF-7 cell line was > 500 µM each time.
In the case of `CCOC(=O)CCCn1cc(CN2CCN(c3nc4c(c(=O)n(C)c(=O)n4C)n3C)CC2)nn1` [Compound 12g, Ethyl 4-(4-((4-(1,3,7-trimethyl-2,6-dioxo-2,3,6,7-tetrahydro-1H-purin-8-yl)piperazin-1-yl)methyl)-1H-1,2,3-triazol-1-yl)butanoate], the IC50 with HEK-293 cell line, in the experiment on A-375 cell line and in the experiment with MCF-7 cell line was > 500 µM throughout.
`CCCCCCn1cc(CN2CCN(c3nc4c(c(=O)n(C)c(=O)n4C)n3C)CC2)nn1` [Compound 12i, 8-(4-((1-Hexyl-1H-1,2,3-triazol-4-yl)methyl)piperazin-1-yl)-1,3,7-trimethyl-3,7-dihydro-1H-purine-2,6-dione]: the results for the IC50 with HEK-293 cell line, with A-375 cell line and with MCF-7 cell line were 371 ± 2.3 µM, 371 ± 2.5 µM and 260 ± 2.2 µM, respectively.
For `CCCCCCCn1cc(CN2CCN(c3nc4c(c(=O)n(C)c(=O)n4C)n3C)CC2)nn1` [Compound 12h, 8-(4-((1-Heptyl-1H-1,2,3-triazol-4-yl)methyl)piperazin-1-yl)-1,3,7-trimethyl-3,7-dihydro-1H-purine-2,6-dione] the same measures were > 500 µM, 498 ± 2 µM and 306 ± 1.8 µM.
For `Cn1c(=O)c2c(nc(N3CCN(Cc4cn(Cc5ccccc5)nn4)CC3)n2C)n(C)c1=O` [Compound 12a, 8-(4-((1-Benzyl-1H-1,2,3-triazol-4-yl)methyl)piperazin-1-yl)-1,3,7-trimethyl-3,7-dihydro-1H-purine-2,6-dione] the same measures were > 500 µM, > 500 µM and > 500 µM.
Regarding `Cn1c(=O)c2c(nc(N3CCN(Cc4cn(CC(=O)OCc5ccccc5)nn4)CC3)n2C)n(C)c1=O` [Compound 12b, Benzyl 2-(4-((4-(1,3,7-trimethyl-2,6-dioxo-2,3,6,7-tetrahydro-1H-purin-8-yl)piperazin-1-yl)methyl)-1H-1,2,3-triazol-1-yl)acetate], the IC50 with HEK-293 cell line, in the experiment on A-375 cell line and in the experiment on MCF-7 cell line was > 500 µM throughout.

The IC50 is the concentration at which inhibition is half-maximal.

The record behind these values is paper PMC10436028 (RSC Advances, 2023).
